# Screens deposited in PubChem BioAssay by several laboratories.
# Only some compounds are listed: those with a hit (about 2.2% of all), similar ones and a draw of the others.
# NR2E3 ag-1: inhibitors of NR2E3-RetCOR corepressor binding, primary screen, NR2E3 agonist project, biochemical, TR-FRET, GST-NR2E3, biotin-RetCOR; Photoreceptor-specific nuclear receptor (Homo sapiens), Q9Y5X4; 1536-well; inhibition of corepressor binding, % at 4.78 µM; actives 0.12% (n = 320,000); AID 2300, 2010;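 active means percent inhibition above the cutoff of mean plus 3 SD of all tested compounds, set per screening campaign, cut at about 20% in these data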;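 further: 0% = DMSO wells and 100% = biotin wells as full block of FRET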
# Target sequence (Q9Y5X4 whole entry, looked up): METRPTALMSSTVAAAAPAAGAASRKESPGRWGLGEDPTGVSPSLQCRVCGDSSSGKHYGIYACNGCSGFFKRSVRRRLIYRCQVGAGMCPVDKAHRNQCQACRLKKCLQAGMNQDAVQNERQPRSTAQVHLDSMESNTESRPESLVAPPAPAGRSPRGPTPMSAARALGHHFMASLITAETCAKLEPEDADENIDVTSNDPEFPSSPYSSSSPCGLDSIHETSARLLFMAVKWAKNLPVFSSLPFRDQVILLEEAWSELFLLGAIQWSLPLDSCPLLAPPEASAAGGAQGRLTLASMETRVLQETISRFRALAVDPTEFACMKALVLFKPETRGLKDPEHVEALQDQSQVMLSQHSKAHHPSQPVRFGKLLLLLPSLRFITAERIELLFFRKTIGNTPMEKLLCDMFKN
#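 Material: NR2E3–RetCOR corepressor complex / Amount: 1.35 nM GST-NR2E3 / Medium: Tris pH 7.5 / Compound: single nominal compound dose of 4.8 µM / Incubation: 5 h at 4 °C / Technique: TR-FRET, Eu(K)-anti-GST donor, streptavidin-D2 acceptor, ex 340, em 617/671 nm / Read-out basis: percent loss of FRET ratio relative to control wells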
# Env fusion inh: inhibitors of HIV-1 Env-driven cell-cell fusion, primary screen, HeLa-JRFL effector, CEM21 target cells, luciferase | inhibition, % at 12.3 µM | actives 1.1% (n = 360,000) | AID 651610, 2012;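 active means mean replicate inhibition score of at least 50 and every replicate individually at or above 50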;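 further: 0% = plate neutral controls and 100% = maraviroc near 300 nM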
# V-ATPase pHluor: regulators of yeast V-ATPase proton pumping, primary screen, pHLuorin cytosolic pH fluorescence | S. cerevisiae | actives 0.37% (n = 350,000) | response, % at 10 µM | AID 504577, 2011; in the data active means response mostly above about 7.3%, no sharp cut-off; inactive means mostly below about 5.4%; further: actives read high
# NR2E3 ag-2: NR2E3 agonists in two-hybrid cells, primary screen, cell-based, luminescence, CHO-S, Gal4-NCOR/VP16-NR2E3 | Photoreceptor-specific nuclear receptor (Homo sapiens), Q9Y5X4 | luciferase | inhibition of corepressor binding, % at 3.98 µM | actives 0.35% (n = 360,000);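 active means inhibition above the mean of all tested compounds plus 3 SD, cut at about 70% in these data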;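 further: 0% = DMSO with NR2E3 transfected cells and 100% = cells lacking NR2E3 construct; higher means lower luciferase signal from less NR2E3 corepressor binding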
# GalR3 antagonist: GalR3 antagonists in HEK293 cells, primary screen, cell-based, fluorescence readout; HEK293 GalR3-CNG cAMP membrane potential fluorescence; galR3 body fused to GalR1 C-terminus; AID 651719, 2012; inhibition, % at 3 µM; Galanin receptor type 3 (Homo sapiens), O60755; actives 0.44% (n = 360,000);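 active means inhibition above the screen-wide average plus 3 SD, cut at about 13% in these data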;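 further: forskolin and galanin both at EC90 stimulate the cells; cAMP rise reported by CNG channel membrane potential dye signal; 0% = forskolin plus galanin with DMSO and 100% = forskolin alone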
# Target sequence (O60755 1-299 limits assumed): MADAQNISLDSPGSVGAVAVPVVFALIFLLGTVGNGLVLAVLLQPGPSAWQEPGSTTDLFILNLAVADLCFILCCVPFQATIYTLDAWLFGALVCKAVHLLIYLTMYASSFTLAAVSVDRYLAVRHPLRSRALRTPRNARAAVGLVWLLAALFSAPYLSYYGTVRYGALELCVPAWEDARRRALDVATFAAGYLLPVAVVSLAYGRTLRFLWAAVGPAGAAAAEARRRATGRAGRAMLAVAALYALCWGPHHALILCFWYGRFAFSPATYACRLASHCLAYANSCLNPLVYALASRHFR
# GAA850 FXN act: FXN promoter activators, primary screen, cell-based, luciferase luminescence, HEK293 lucGAA850. HEK293 lucGAA850 FXN promoter luciferase reporter, 24 h; percent of 10 µM SAHA response. activation, % at 6 µM. actives 0.56% (n = 360,000);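 active means activation above the average of all compounds screened plus 3 SD, cutoff fixed separately per campaign, cut at about 7.5% in these data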;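 further: 0% = DMSO wells and 100% = 10 µM SAHA wells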
# * marks the source's active call; other numbers are inactive results; . = no result shown; [ ] = another dose, or the depositor's remark.
SMILES,NR2E3 ag-1,Env fusion inh,V-ATPase pHluor,NR2E3 ag-2,GalR3 antagonist,GAA850 FXN act
C=CCNC(=O)[C@@H]1[C@H]2C(=O)O[C@H](c3ccccc3)[C@H](c3ccccc3)N2[C@H](c2ccccc2OCCO)[C@@]12C(=O)N(C(=O)OCCOC)c1ccccc12,.,-37[16.7 µM],.,.,.,.
C[C@H](CO)N1C[C@H](C)[C@@H](CN(C)C(=O)Nc2cccc(C(F)(F)F)c2)OCc2ccccc2-c2ccccc2C1=O,.,58*[16.7 µM],.,.,.,.
O=C(Nc1ccc(S(=O)(=O)N2CCCCC2)cc1)c1ccc(CN2CCOCC2)cc1,2,.,2,-1,.,-10
Fc1cccc(Cc2c(-c3ccco3)nc3c4ccccc4ccn23)c1,.,69*,.,-154,-5,.
COc1ccc(-c2ccc3c(c2)C2CC3CCN2S(=O)(=O)c2ccccc2C)cc1 (stereo not drawn),.,57*,3,-7,-5,1
C[C@@H]1CN([C@H](C)CO)C(=O)c2cccc(NC(=O)Nc3ccccc3)c2O[C@@H]1CN(C)S(=O)(=O)c1ccccc1,.,-8[16.7 µM],.,.,.,.
CC(NC(=O)Cn1ccsc1=N)C12CC3CC(CC(C3)C1)C2 (stereo not drawn),2,.,3,4,-2,2
CCCCC1=CC2=C(c3ccco3)C(=O)C(C)(OC(=O)c3ccc(OC)cc3)C(=O)C2=CN1CCCCO (stereo not drawn),9,.,1,-14,-2,2
CCC(=O)N(C)C[C@@H]1Oc2cc(C#Cc3ccccc3)ccc2S(=O)(=O)N([C@@H](C)CO)C[C@H]1C,.,59*[16.7 µM],.,.,.,.
Cc1nn(C)cc1NC(=O)C[C@@H]1CC[C@@H]2[C@H](COc3ccc(NC(=O)C(C)C)cc3C(=O)N2C)O1,.,11[16.7 µM],.,.,.,.
CC[C@@H]1C=C(C(=O)O)[C@H](c2ccc(Cl)c(Cl)c2)N1S(=O)(=O)c1ccc(C)cc1,.,-1,4,-13,-4,0
C[C@@]12C(=O)N(CC3CCCO3)CC(=O)N1[C@H]1c3cc(Cl)ccc3OC[C@@H]1[C@@H]2c1ccccc1 (stereo partly drawn),.,80*,0,-18,-5,7
O=C(CCNC(=O)c1ccc(Br)cc1)NNC(=O)COc1ccccc1F,.,73*,0,3,-2,0
CCOC(=O)c1sc(NC(=O)Cn2nnc3sc4c(c3c2=O)CCC(C(C)(C)C)C4)nc1C (stereo not drawn),-3,.,-5,21,-4,0
CCC12CN(S(=O)(=O)c3ccc(C)cc3)CC(CC)(CN(S(=O)(=O)c3ccc(C)cc3)C1)C2=O,4,109*,1,-33,9,-2
Cc1onc(-c2ccccc2)c1C(=O)N/N=C/c1ccc(Br)cc1,1,56*,1,-27,-2,0
Cc1cccc(C(=O)NNC(=O)c2ccccc2)c1,-1,4,1,-7,-2,1
Cc1noc(C)c1NC(=O)N[C@H]1CC[C@H](CC(=O)NCCCN(C)C)O[C@@H]1CO,.,7[16.7 µM],.,.,.,.
CC(C)NC(=O)Nc1ccc2c(c1)C(=O)N([C@@H](C)CO)C[C@H](C)[C@H](CN(C)C(=O)Nc1ccc(F)cc1)O2,.,70*[16.7 µM],.,.,.,.
COCCn1c(NC(=S)NC(=O)C23CC4CC(CC(C4)C2)C3)cc(=O)[nH]c1=O,0,2,0,-249,-2,12*
O=C(CN1CCN(c2ncc(C(F)(F)F)cc2Cl)CC1)N1CCN(c2ncc(C(F)(F)F)cc2Cl)CC1,-8,95*,4,11,-7,0
CC(C)C[C@@H](COCc1cccc(Cl)c1)N1CCN(C(=O)c2ccc(C(F)(F)F)cc2)CCC1=O,.,57*,.,-12,-9,.
Cn1nc(-c2ccc(C(=O)Nc3ccc(F)cc3)cc2)c2ccccc2c1=O,0,.,1,-14,.,-1
CCc1nc2c(OCc3ccc(C(F)(F)F)cc3)cccn2c1N(C=O)Cc1ccc(OC)cc1,.,56*,.,-17,1,-1
COc1ccc(O)c(/C=N/NC(=S)NCCc2ccccc2)c1,4,6,-57,35,-7,2
SMILES,NR2E3 ag-1,Env fusion inh,V-ATPase pHluor,NR2E3 ag-2,GalR3 antagonist,GAA850 FXN act
CC(C)C(=O)Nc1nc(-c2ccc(S(=O)(=O)N3CCOCC3)cc2)cs1,2,21,-4,10,-2,1
COc1ccc(-c2cc(-c3ccccc3)nc(SC(C)C(=O)O)c2C#N)cc1 (stereo not drawn),11,1,-3,-16,-3,2
COc1ccccc1N1CCN(c2nc(C)nc3c2oc2ccccc23)CC1,0,63*,2,0,-5,4
C[C@@H]1CN([C@H](C)CO)C(=O)c2cc(N(C)C)ccc2O[C@@H](C)CCCCO[C@@H]1CN(C)C(=O)Nc1ccc(C(F)(F)F)cc1,.,27[16.7 µM],.,.,.,.
COc1ccc(-c2cn(CC[C@H]3CC[C@H](NS(=O)(=O)c4ccccc4C)[C@H](CO)O3)nn2)cc1,.,73*[16.7 µM],.,.,.,.
CCOC(=O)C1C(=O)NC(N2CCCCC2)=NC1c1ccco1 (stereo not drawn),-2,.,15*,10,1,-1
Cc1ccc(S(=O)(=O)N2[C@@H](c3ccccc3)C(C(=O)O)=CC[C@H]2c2ccc(C(C)C)cc2)cc1,2,5,0,3,-1,2
O=C(NNC1=Nc2ccccc2SC1)c1ccc(Cl)cc1,3,61*,-2,1,-4,-3
C[C@@H]1CN([C@H](C)CO)C(=O)c2cc(C3=CCCC3)cnc2O[C@@H]1CN(C)S(C)(=O)=O,.,-23[16.7 µM],.,.,.,.
CCOc1cc(/C=N/NC(=O)c2ccc(CN3CCOCC3)cc2)ccc1OCc1ccccc1,-2,56*,5,-6,-1,-8
CC(C)CCN(C(=O)c1csnn1)C(C(=O)NC1CCCCC1)c1ccc(F)cc1 (stereo not drawn),-2,59*,-1,-35,-10,6
CCCC#Cc1ccc2c(c1)O[C@H](CN(C)Cc1ccccc1)[C@H](C)CN([C@@H](C)CO)S2(=O)=O,.,-3[16.7 µM],.,.,.,.
Cn1c(=O)c([N+](=O)[O-])c(Cl)c2ccccc21,.,-95,32*,-8,10,3
COc1ccc(-c2csc3ncnc(N4CCN(S(=O)(=O)c5ccc(C)cc5)CC4)c23)cc1,-1,63*,-1,-22,-4,-4
C[C@@H]1CN([C@@H](C)CO)C(=O)c2cc(NC(=O)Nc3ccc(F)cc3)ccc2O[C@@H](C)CCCCO[C@@H]1CN(C)S(=O)(=O)c1ccc(Cl)cc1,.,-45[16.7 µM],.,.,.,.
Cc1ccc(OCC(=O)NS(=O)(=O)c2ccccc2)cc1,-1,2,-1,-23,-3,3
CC1(C)CC2CC(C)(CN2S(=O)(=O)c2cccc(C(=O)OCC(=O)NC(N)=O)c2)C1 (stereo not drawn),4,91*,2,4,3,2
CN1C(=O)c2cc(NC(=O)c3ccc(F)cc3)ccc2OC[C@@H]2O[C@H](CC(=O)O)CC[C@@H]21,.,-2[16.7 µM],.,.,.,.
